Laboratory results: ChEMBL document CHEMBL1821623, “Anti-influenza virus polyketides from the acid-tolerant fungus Penicillium purpurogenum JS03-21” (J Nat Prod, 2011)

The compounds below were run on Influenza A virus (assay: Antiviral activity against Influenza A virus H1N1 infected in MDCK cells assessed as compound concentration required for inhibiting influenza virus yield at 48 h post-infection by crystal violet staining based CPE inhibition assay).
Type: functional, organism-based
Method in brief: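 CPE-inhibition assay against influenza A (H1N1). Ribavirin was the positive control. Activity was reported as an IC50 in μM.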
Work on `O=Cc1cc(C(=O)O)cc(O)c1C(=O)c1c(O)cccc1O` yielded an IC50 of 58.6 µM. With `C/C=C/C1=CC2=CC(=O)[C@@](C)(OC(=O)c3c(C)cc(O)cc3O)C(=O)[C@@]2(O)CO1` the IC50 was 64 µM. `CC1=C(O)C(=O)c2cc(O)c(O)cc2C1=O` gave an IC50 greater than 200 µM. In the case of `CC/C=C1\OC(=O)c2c1cc(O)c(O)c2C` [PURPURESTER B], the IC50 is reported as greater than 200 µM. `C/C=C/C1=CC2=CC(=O)[C@@](C)(OC(=O)c3c(C)cc(O)cc3O)C(=O)[C@@]2(O)[C@@H](O)O1` [PURPURQUINONE A] showed an IC50 greater than 200 µM. Work on `C/C=C/C1=CC2=CC(=O)[C@@](C)(OC(=O)c3c(C)cc(O)cc3O)C(=O)C2=CO1` yielded an IC50 greater than 200 µM. For `CCC[C@]1(OC)OC(=O)c2c1cc(O)c(O)c2C` [PURPURESTER A], the IC50 was 85.3 µM. Compound `NC(=O)c1ncn([C@@H]2O[C@H](CO)[C@@H](O)[C@H]2O)n1` [RIBAVIRIN] has an IC50 of 101 µM. `C/C=C/C1=CC2=CC(=O)[C@@](C)(OC(=O)c3c(O)cc(O)c(O)c3C)C(=O)[C@@]2(O)[C@@H](O)O1` [PURPURQUINONE B] was tested, and the IC50 was 61.3 µM.

The compounds below were run on OVCAR-3 (assay: Cytotoxicity against human OVCAR3 cells).
Type: functional
In the case of `CCCCC[C@@H]1Cc2cc(O)c(C(=O)O)c3c2[C@H](C[C@]2(OC[C@H](CC(=O)C(C)(CC)C(=O)OC)[C@H]2C)O3)O1` (stereo not given in full) [BERKELIC ACID], the GI50 is reported as 0.091 µM.
